Test results as given in paper PMC4116675 (Molecular microbiology, 2014).
“Also recorded” adds a separate entry of the source.

B1: MucA: anti-sigma factor; free MucA as competitor of resin-bound MucA (protein, UniProt P38107 1-194, looked up)
Sigma factor AlgU negative …: MSREALQETLSAVMDNEADELELRRVLAACGEDAELRSTWSRYQLARSVMHREPTLPKLDIAAAVSAALADEAAPPKAEKGPWRMVGRLAVAASVTLAVLAGVRLYNQNDALPQMAQQGTTPQIALPQVKGPAVLAGYSEEQGAPQVITNSSSSDTRWHEQRLPIYLRQHVQQSAVSGTESALPYARAASLENR
B2: MucB: competes for MucA binding and can inhibit this cleavage (protein, UniProt P38108 22-316, looked up)
Sigma factor AlgU regulatory …: ADASDWLNRLAEADRQNSFQGTFVYERNGSFSTHEIWHRVESDGAVRERLLQLDGARQEVVRVDGRTQCISGGLADQLADAQLWPVRKFDPSQLASWYDLRLVGESRVAGRPAVVLAVTPRDQHRYGFELHLDRDTGLPLKSLLLNEKGQLLERFQFTQLNTGAAPAEDQLQAGAECQVVGPAKADGEKTVAWRSEWLPPGFTLTRSFMRRSPVTPDPVACLTYGDGLARFSVFIEPLHGAMVGDARSQLGPTVVVSKRLQTDDGGQMVTVVGEVPLGTAERVALSIRPEAAAQK

Key:
[1] = test system: AlgW (substrate 35S-MucA, inhibitor MucB); assay: AlgW cleavage of 35S-MucA in the presence of MucB; format: biochemical, Pseudomonas aeruginosa; conditions: for MucA cleavage level relative to WVF and AlgW alone (no MucB): Figs. 4B vs 4D, CupB5 peptide + WVF + MucB; for antagonism / relief of MucB inhibition in vitro: summary statement, WVF-activated AlgW cleavage of MucA with MucB
[2] = test system: AlgW (substrate 35S-MucA); assay: WVF-activated AlgW cleavage of 35S-MucA with or without CupB5 peptides; format: biochemical, Pseudomonas aeruginosa; conditions: Fig. 5C; GYYYTVV 300 μM, increasing WVF, fixed MucA (50 μM)
Procedure, shortened: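 Ni-NTA-purified AlgW (0.5 μM trimer) cleaved 35S-MucA (50 μM) across a range of WVF peptide concentrations, with or without CupB5 peptides (300 μM). Protease addition started the reactions; cold 10% TCA quenched them at timed points. Acid-soluble products were scintillation-counted against total radioactivity, and rates were divided by substrate and enzyme concentrations. Values were averages ± SEM (n=2), fitted to rate = basal + Vmax/(1 + (Kact/[peptide])h).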

[3] = test system: MucB; assay: MucB oligomerization, gel-filtration chromatography; format: binding, Pseudomonas aeruginosa; conditions: Fig. S2
[4] = test system: MucB; conditions: ref Lima et al., 2013; cited from earlier work
[5] = test system: P. aeruginosa strain PAO1 and derivatives; assay: Alginate production and mucoid phenotype on plasmid overexpression of proteins; format: cell-based, Pseudomonas aeruginosa; conditions: Fig. 6A, 6B; for alginate production in PAO1-VE2 on plasmid-mediated overproduction: PAO1-VE2 (mucE overexpressed); for alginate production in PAO1-VE22 on plasmid-mediated overproduction: PAO1-VE22 (cupB5 overexpressed), 0.1% L-arabinose, 37°C, 24 h

| Molecule | MucA cleavage level relative to WVF and AlgW alone (no MucB) [1] | antagonism / relief of MucB inhibition in vitro [1] | alginate production in PAO1-VE2 on plasmid-mediated overproduction [5] | alginate production in PAO1-VE22 on plasmid-mediated overproduction [5] | also measured |
| --- | --- | --- | --- | --- | --- |
| GYYYTVV | approximately one-third | antagonized MucB inhibition in vitro; also recorded: only partially relieve MucB inhibition in vitro |  |  | change in maximum rate of MucA cleavage on adding CupB5 peptide [2]: increased almost two-fold; change in MucB elution / conversion of MucB dimers to tetramers [3]: no substantial change in elution during gel-filtration chromatography; also recorded: did not convert MucB dimers into tetramers |
| GYYYT | approximately one-third | did antagonize MucB inhibition in vitro; also recorded: only partially relieve MucB inhibition in vitro |  |  | potency and cooperativity of activation, GYYYT vs GYYYTVV ([1]; Fig. 4D, WVF 150 μM, MucB present): occurred at lower peptide concentrations and was less cooperative as judged by the Hill constant than activation by the GYYYTVV peptide |
| Lipopolysaccharides |  |  |  |  | binding to MucB and displacement of MucA [4]: bind MucB and competitively displace MucA |
| B1 |  |  | decreased alginate production in PAO1-VE2 | as did plasmid-mediated overproduction of MucA |  |
| B2 |  |  | decreased alginate production in PAO1-VE2 | plasmid-mediated MucB overproduction had this effect |  |
